The text below walks through data of ChEMBL document CHEMBL4651341, “The discovery of a novel series of compounds with single-dose efficacy against juvenile and adult Schistosoma species” (PLoS Negl Trop Dis, 2021).

For this experiment, the system named is Schistosoma mansoni. Description: Concentration required to kill 50% of 21 day old worms 5 days after drug treatment. In kind it is functional, organism-based. The conditions noted are these: Puerto Rican, 120 h. An outline of the steps:
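Juvenile S. mansoni (Puerto Rican strain) were perfused from CD1 mice 3 weeks post-infection and washed. They were cultured 6–8 per well in 200 µL DMEM with 2 mM glutamine, penicillin/streptomycin and 10% FCS at 37 °C, 5% CO2. Viability of individual worms was scored on day 5 after dosing (120 h).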
Usually EC50 stands for the concentration needed to bring the measured effect to its halfway point. For `CC(C)Oc1cccc(-c2cn3c(-c4cccc(CO)c4)cnc3cn2)c1`, the concentration for a half-maximal effect (EC50) is over 25 µM.

Compound `COc1ccc(-c2nnc3ccc(-c4cccc(F)c4)cn23)cc1OC` showed an EC50 of over 25 µM. `CC(C)c1cccc(-c2ccc3nnc(-c4cccnc4)n3c2)c1` showed a concentration giving a half-maximal response (EC50) of over 25 µM. In turn, `COc1ccc(-c2cnc3cnc(-c4cccc(F)c4)cn23)cc1` showed an EC50 of over 25 µM.

`COc1ccc(-c2cnc3cnc(-c4ccc(OC)nc4)cn23)cc1` yielded an EC50 of over 25 µM. `Cc1nnc2ccc(-c3cccc(C(C)C)c3)cn12` returned an EC50 of over 25 µM. Under `COc1ccc(-c2nnc3ccc(-c4cnn(CCN5CCOCC5)c4)cn23)cc1OC` stands over 25 µM; under `COCc1cccc(-c2nnc3ccc(-c4cccc(OC(C)C)c4)cn23)c1`, over 25 µM; under `CC(C)c1cccc(-c2ccc3nnc(-c4cn[nH]c4)n3c2)c1`, over 25 µM. Compound `COc1ccc(-c2nnc3ccc(-c4cccc(OC(C)C)c4)cn23)c(OC)c1` gave an EC50 of over 25 µM.

In turn, `CC(C)Oc1cccc(-c2ccc3nnc(-c4ccnc(C(F)(F)F)c4)n3c2)c1` showed a concentration giving a half-maximal response (EC50) of over 25 µM.

For the compound `CNC(=O)c1cccc(-c2ccc3nnc(-c4ccc(OC)c(OC)c4)n3c2)c1`, the half-maximal effective concentration (EC50) was over 25 µM. Under `COc1ccc(-c2nnc3ccc(-c4cccc(CN)c4)cn23)cc1OC` stands over 25 µM; under `COc1ccc(-c2nnc3ccc(-c4cccc(C#N)c4)cn23)cc1OC`, over 25 µM; under `COc1ccc(-c2nnc3ccc(-c4cccc(S(=O)(=O)N5CCOCC5)c4)cn23)cc1OC`, over 25 µM.

As for `COc1cc(-c2cnc3cnc(-c4cccc(OC(C)C)c4)cn23)ccn1`, the EC50 was over 25 µM. `COc1ccc(-c2nnc3ccc(-c4ccc5c(c4)OCCO5)cn23)cc1OC` showed a concentration giving a half-maximal response (EC50) of over 25 µM. `CC(C)Oc1cccc(-c2ccc3nnc(-c4ccc5c(c4)CCO5)n3c2)c1` displayed an EC50 of over 25 µM. Under `COc1ccc(-c2nnc3ccc(-c4c(OC)cccc4OC)cn23)cc1OC` stands over 25 µM; under `COc1ccc(-c2cnc3cnc(-c4cnn(CCN5CCOCC5)c4)cn23)c(C)c1`, over 25 µM. Under `Cc1cnc2cnc(-c3cccc(OC(C)C)c3)cn12` stands over 25 µM; under `CNC(=O)c1cccc(-c2cn3c(-c4ccc(OC)cc4)cnc3cn2)c1`, over 25 µM. Under `COc1ccc(-c2nnc3ccc(-c4cccc(Cl)c4)cn23)cc1OC` stands over 25 µM; under `COc1ccc(-c2cnc3cnc(-c4ccnc(C(F)(F)F)c4)cn23)cc1`, over 25 µM. Take `COc1cccc(-c2ccc3nnc(-c4ccc(OC)c(OC)c4)n3c2)n1`: the EC50 was over 25 µM. Under `COc1ccc(-c2nnc3ccc(-c4ccc5c(c4)CCO5)cn23)cc1OC` stands over 25 µM; under `CC(C)Oc1cccc(-c2cn3c(-c4cncnc4)cnc3cn2)c1`, over 25 µM; under `CC(C)c1cccc(-c2ccc3nnc(-c4ccnc(C(F)(F)F)c4)n3c2)c1`, over 25 µM. As for `COc1cc(-c2nnc3ccc(-c4cccc(OC(C)C)c4)cn23)ccn1`, the figure is over 25 µM; as for `COc1ncc(-c2ccc3nnc(-c4ccc(OC)c(OC)c4)n3c2)cn1`, over 25 µM; as for `Cc1ccc(-c2cnc3cnc(-c4cccc(OC(C)C)c4)cn23)cn1`, over 25 µM.

Regarding `CC(C)c1cccc(-c2ccc3nnc(-c4ccc(CN)cc4)n3c2)c1`, the concentration for a half-maximal effect (EC50) is over 25 µM. In turn, `CC(C)Oc1cccc(-c2cn3c(-c4ccc5cn[nH]c5c4)cnc3cn2)c1` had an EC50 of over 25 µM. As for `CC(C)c1cccc(-c2ccc3nnc(-c4cnn(C)c4)n3c2)c1`, the figure is over 25 µM; as for `COc1ccc(-c2nnc3ccc(-c4ccc(O)nc4)cn23)cc1OC`, over 25 µM. As for `COc1ccc(-c2cnc3cnc(-c4ccc5c(c4)OCCO5)cn23)cc1`, the figure is over 25 µM; as for `COc1ccc(-c2cnc3cnc(-c4cccc(S(=O)(=O)N5CCOCC5)c4)cn23)cc1`, over 25 µM; as for `COc1ccc(-c2nnc3ccc(-c4cccc(N)c4)cn23)cc1OC`, over 25 µM.

Compound `COc1ccc(-c2cnc3cnc(-c4cccc(OC(C)C)c4)cn23)cn1` gave a 50% effective concentration (EC50) of 24.2 µM. As for `COc1cccc(-c2nnc3ccc(-c4cccc(C(C)C)c4)cn23)n1`, the concentration giving a half-maximal response (EC50) came to 12.4 µM. As for `CC(C)Oc1cccc(-c2cn3c(-c4cn[nH]c4)cnc3cn2)c1`, the figure is over 25 µM; as for `COc1ccc(-c2nnc3ccc(-c4cnc5[nH]ncc5c4)cn23)cc1OC`, over 25 µM; as for `COc1ccc(-c2nnc3ccc(-c4cn[nH]c4)cn23)cc1OC`, over 25 µM. As for `CC(C)Oc1cccc(-c2cn3c(-c4ccnn4C)cnc3cn2)c1`, the figure is over 25 µM; as for `COc1ccc(-c2nnc3ccc(-c4ccccn4)cn23)cc1OC`, over 25 µM. As for `COc1ccc(-c2nnc3ccc(-c4ccc(C)nc4)cn23)cc1OC`, the figure is over 25 µM; as for `COc1ccc(-c2nnc3ccc(-c4ccnc(C(F)(F)F)c4)cn23)cc1OC`, over 25 µM; as for `CC(C)c1cccc(-c2ccc3nnc(-c4ccc(N)cc4)n3c2)c1`, over 25 µM. `COc1cccc(OC)c1-c1nnc2ccc(-c3cccc(OC(C)C)c3)cn12` gave an EC50 of over 25 µM. Compound `CC(C)c1cccc(-c2ccc3nnc(-c4ccc(S(N)(=O)=O)cc4)n3c2)c1` showed an EC50 of over 25 µM. Under `COc1cc(-c2ccc3nnc(-c4ccc(OC)c(OC)c4)n3c2)ccn1` stands over 25 µM. As for `CC(C)c1cccc(-c2ccc3nnc(-c4ccc5cn[nH]c5c4)n3c2)c1`, the figure is over 25 µM; as for `CC(C)Oc1cccc(-c2ccc3nnc(-c4ccc5c(c4)ncn5C)n3c2)c1`, 25 µM.

Compound `COc1ccc(-c2ccc3nnc(-c4ccc(OC)c(OC)c4)n3c2)cn1` showed an EC50 of over 25 µM.

The compound `CC(C)c1cccc(-c2ccc3nnc(-c4cccc(CO)c4)n3c2)c1` registered an EC50 of over 25 µM. Under `CC(C)Oc1cccc(-c2cn3c(-c4ccc(CN)cc4)cnc3cn2)c1` stands 24.2 µM; under `COc1ccc(-c2nnc3ccc(-c4cccc(OC(C)C)c4)cn23)cc1`, over 25 µM; under `COc1ccc(-c2cnc3cnc(-c4cccc(CN)c4)cn23)cc1`, over 25 µM. Under `Cc1ccc(-c2nnc3ccc(-c4cccc(OC(C)C)c4)cn23)cn1` stands over 25 µM; under `COc1ccc(-c2cnc3cnc(-c4cccc(CO)c4)cn23)cc1`, over 25 µM; under `CC(C)c1cccc(-c2ccc3nnc(-c4ccc5[nH]ncc5c4)n3c2)c1`, over 25 µM. As for `CC(C)Oc1cccc(-c2ccc3nnc(-c4cccc(C#N)c4)n3c2)c1`, the figure is over 25 µM; as for `COc1ncc(-c2cnc3cnc(-c4cccc(OC(C)C)c4)cn23)cn1`, over 25 µM; as for `CC(C)c1cccc(-c2ccc3nnc(-c4ccncc4)n3c2)c1`, over 25 µM.

The compound `CC(C)Oc1cccc(-c2cn3c(-c4cnn(C)c4)cnc3cn2)c1` displayed an EC50 of over 25 µM. Compound `COc1ccc(-c2nnc3ccc(-c4ccc5[nH]ncc5c4)cn23)cc1OC` returned an EC50 of over 25 µM.

The compound `COc1ccc(-c2nnc3ccc(-c4ccc5c(cnn5C)c4)cn23)cc1OC` showed an EC50 of over 25 µM. As for `COc1ccc(-c2nnc3ccc(-c4cccc(OC(C)C)c4)cn23)cc1OC`, the figure is over 25 µM. Under `CC(C)c1cccc(-c2ccc3nnc(-c4ccccn4)n3c2)c1` stands 14 µM; under `CC(C)c1cccc(-c2ccc3nnc(-c4ccnn4C)n3c2)c1`, over 25 µM; under `COc1cccc(-c2ccc3nnc(-c4ccc(OC)c(OC)c4)n3c2)c1`, over 25 µM. Under `COc1cccc(-c2cn3c(-c4ccc(OC)c(F)c4)cnc3cn2)c1` stands 24.2 µM. The compound `CC(C)Oc1cccc(-c2cn3c(-c4ccc(N)cc4)cnc3cn2)c1` had a concentration giving a half-maximal response (EC50) of 21.3 µM. As for `CC(C)c1cccc(-c2ccc3nnc(-c4cnc5[nH]ncc5c4)n3c2)c1`, the figure is over 25 µM. For the compound `CC(C)Oc1cccc(-c2ccc3nnc(-c4ccc(F)cc4)n3c2)c1`, the 50% effective concentration (EC50) is over 25 µM. As for `COc1ccc(-c2nnc3ccc(-c4ccc(N5CCN(C)CC5)nc4)cn23)cc1OC`, the figure is over 25 µM; as for `COc1cccc(-c2nnc3ccc(-c4cccc(OC(C)C)c4)cn23)n1`, 12.7 µM. Under `CC(C)Oc1cccc(-c2ccc3nnc(-c4ccc([S@+](C)[O-])cc4)n3c2)c1` stands over 25 µM; under `COc1cccc(-c2cn3c(-c4ccc5c(c4)CCO5)cnc3cn2)c1`, over 25 µM. In turn, `COc1ccc(-c2nnc3ccc(-c4cccc(C(C)C)c4)cn23)c(OC)c1` yielded an EC50 of 23.7 µM. As for `COc1ccc(-c2cnc3cnc(-c4ccnc(OC)c4)cn23)cc1`, the figure is over 25 µM.

`COc1ccc(-c2nnc3ccc(-c4ccc5cn[nH]c5c4)cn23)cc1OC`: the concentration giving a half-maximal response (EC50) is over 25 µM. As for `CC(C)Oc1cccc(-c2cn3c(-c4ccc(CO)cc4)cnc3cn2)c1`, the figure is 25 µM.

Compound `CC(C)Oc1cccc(-c2cn3c(-c4ccc(S(N)(=O)=O)cc4)cnc3cn2)c1` showed an EC50 of 25 µM. For the compound `COc1ccc(-c2nnc3ccc(-c4ccc(O)cc4)cn23)cc1OC`, the half-maximal effective concentration (EC50) was over 25 µM. As for `COc1ncc(-c2nnc3ccc(-c4cccc(C(C)C)c4)cn23)cn1`, the figure is over 25 µM. As for `COc1ccc(-c2cnc3cnc(-c4cccc(C#N)c4)cn23)cc1`, the figure is over 25 µM; as for `CC(C)c1cccc(-c2ccc3nnc(-c4ccc(CO)cc4)n3c2)c1`, over 25 µM. As for `COc1ccc(-c2cnc3cnc(-c4ccccn4)cn23)cc1`, the figure is over 25 µM; as for `COc1cc(-c2nnc3ccc(-c4cccc(C(C)C)c4)cn23)ccn1`, over 25 µM.

Consider `COc1ccc(-c2nnc3ccc(-c4ccc(F)cc4)cn23)cc1OC`, for which the concentration giving a half-maximal response (EC50) was over 25 µM. As for `CCOc1cccc(-c2ccc3nnc(-c4ccc(OC)c(OC)c4)n3c2)c1`, the figure is over 25 µM. Under `COc1ccc(-c2nnc3ccc(-c4cccc(OC(C)C)c4)cn23)cc1F` stands 25 µM; under `COc1ccc(-c2nnc3ccc(-c4cccnc4OC)cn23)cc1OC`, over 25 µM. As for `COc1ccc(-c2nnc3ccc(-c4cccc(CO)c4)cn23)cc1OC`, the figure is over 25 µM; as for `COc1cccc(-c2nnc3ccc(-c4cccc(OC(C)C)c4)cn23)c1`, over 25 µM.
